B1: GDF15: recombinant human GDF15, cytokine used as aversive agent (protein, UniProt Q99988 195-308, looked up)
Growth/differentiation factor …: ARARNGDHCPLGPGRCCRLHTVRASLEDLGWADWVLSPREVQVTMCIGACPSQFRAANMHAQIKTSLHRLKPDTVPAPCCVPASYNPMVLIQKTDTGVSLQTYDDLLAKDCHCI

Assays:
Type in all cases: in vivo, mouse
[1] = system: WT and Gipr−/− mice; test: intraperitoneal glucose tolerance test in WT and Gipr−/− mice
[2] = system: obese high-fat-fed mice; test: body weight and food intake in obese high-fat-fed mice
[3] = system: brain neuronal activity (cFos); test: whole-brain cFos analysis; settings: 120 min
In short: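 Chow-fed male C57BL/6J mice were acclimated with daily s.c. PBS for 4 days. On day 5 they received s.c. GIPR agonist (10 nmol/kg), PYY analog (100 nmol/kg), GDF15 (2 nmol/kg) or combinations. Mice were formalin-perfused 120 min post-dose, and brains were iDISCO+-cleared, cFos-immunostained (rabbit, 1:200), light-sheet imaged and registered. Counts came from voxel-based statistics within PBN_D/PBN_V hotspots defined by averaged PYY- and GDF15-group signal. Vehicle n = 8.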

[4] = agent alone, dosed once daily, 72-h dosing period, n = 6 per group

Molecule	blood glucose in intraperitoneal glucose tolerance test [1]	weight loss in combination with the LAPYY analog ([2]; LAGIPRA 10 nmol/kg plus LAPYY analog, once daily)	body weight [2, 4]	food intake [2, 4]	number of cFos+ cells in the BST [3]	number of cFos+ cells in the NTS and DMX [3]	brain regions with decreased cFos expression ([3]; GDF15 2 nmol/kg s.c., vs vehicle, n = 8)	brain regions with increased cFos expression ([3]; GIPRA 10, PYY 100, GDF15 2 nmol/kg s.c., vs vehicle, n = 8)
LAGIPRA	lowering blood glucose	only delivered greater weight loss in combination with a low dose of the LAPYY analog	reduced	reduced	–	–	–	–
B1	–	–	–	–	increased numbers	increased number	decreased cFos expression in nine regions	increased cFos expression in seven brain areas
